Each structure is given as a SMILES string.

Assay [1] has as its target Delta-type opioid receptor (Mus musculus, UniProt P32300). The assay is described as follows: Agonistic activity in mouse vas deferens. Format: functional, tissue-based.
Assay [2] is described as follows: Ratio of IC50 morphine and antagonist binding to opioid receptor.
Assay [3] has as its target T1, Opioid receptor (mu and kappa) (Cavia porcellus, UniProt P41144+P97266). The assay is described as follows: Agonistic activity in guinea pig ileal longitudinal muscle. Type of assay: functional, tissue-based, Muscle tissue.
The target in assay [4] is Delta-type opioid receptor (Mus musculus) (UniProt P32300). The experiment in a line: Ratio of IC50 DADLE and antagonist binding to delta opioid receptor.
Sequence of Delta-type opioid receptor (Mus musculus) (P32300 whole entry): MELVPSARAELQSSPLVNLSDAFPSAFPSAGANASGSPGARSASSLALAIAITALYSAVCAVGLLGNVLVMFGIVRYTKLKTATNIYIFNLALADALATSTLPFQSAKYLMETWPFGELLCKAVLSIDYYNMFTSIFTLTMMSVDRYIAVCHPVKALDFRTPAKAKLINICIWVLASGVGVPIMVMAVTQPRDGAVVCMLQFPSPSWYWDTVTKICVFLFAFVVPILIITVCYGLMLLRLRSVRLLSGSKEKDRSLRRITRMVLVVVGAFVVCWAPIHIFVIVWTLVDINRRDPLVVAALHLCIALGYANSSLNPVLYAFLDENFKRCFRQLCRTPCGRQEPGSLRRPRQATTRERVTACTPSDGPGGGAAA
Assay [5] deals with T2, Opioid receptor (mu and kappa) (Cavia porcellus) (UniProt P41144+P97266). The assay is described as follows: Ratio of IC50 ethylketazocine and antagonist binding to opioid receptor. Type of assay: protein assay.
T2 sequence (P41144 whole entry, looked up): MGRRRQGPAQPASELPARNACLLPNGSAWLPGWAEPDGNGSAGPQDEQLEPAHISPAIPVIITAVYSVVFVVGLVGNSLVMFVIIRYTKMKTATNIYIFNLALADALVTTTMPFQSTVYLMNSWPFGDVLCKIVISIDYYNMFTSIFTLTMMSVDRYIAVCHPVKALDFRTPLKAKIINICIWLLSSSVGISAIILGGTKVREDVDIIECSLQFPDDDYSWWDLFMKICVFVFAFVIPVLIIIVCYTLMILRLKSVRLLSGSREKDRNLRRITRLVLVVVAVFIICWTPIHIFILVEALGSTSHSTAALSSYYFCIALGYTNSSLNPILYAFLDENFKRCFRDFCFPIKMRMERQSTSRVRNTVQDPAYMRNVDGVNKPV
T2 sequence (P97266 whole entry, looked up): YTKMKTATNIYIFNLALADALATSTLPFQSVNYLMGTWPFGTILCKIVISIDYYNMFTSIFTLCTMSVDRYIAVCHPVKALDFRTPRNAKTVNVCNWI
The target of assay [6] is Delta-type opioid receptor (Mus musculus) (UniProt P32300). The assay is described as follows: Ratio of IC50 DADLE and antagonist binding to delta opioid receptor; Not calculated.
For assay [7], the target named is T1, Opioid receptor (mu and kappa). The experiment in a line: Agonistic activity in guinea pig ileal longitudinal muscle after beta-FNA (200 nM) 60 min treatment. Type of assay: functional, tissue-based, Muscle tissue. Summed up:
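GPI pretreated with beta-FNA so that functional mu receptors are absent; agonist IC50 determined in this tissue and compared with IC50 in untreated GPI.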

Assay [8] addresses Mu-type opioid receptor (Cavia porcellus) (UniProt P97266). The experiment in a line: Antagonistic activity for Opioid receptor mu 1 in guinea pig ileal longitudinal muscle at 200 nM. Type of assay: functional.
The target of assay [9] is Kappa-type opioid receptor (Cavia porcellus) (UniProt P41144). The experiment in a line: Antagonistic activity for Opioid receptor kappa 1 in guinea pig ileal longitudinal muscle at 200 nM. Type of assay: functional.
Sequence of Kappa-type opioid receptor (Cavia porcellus) (P41144 whole entry): as the sequence (P41144 whole entry, looked up) above
For assay [10], the target named is T2, Opioid receptor (mu and kappa) (Cavia porcellus). The assay is described as follows: Ratio of antagonistic activity for mu and kappa receptors. Format: functional. In short, it runs like this: (§1)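 Selectivity ratios mu/kappa and delta/kappa calculated from Ke values; Ke = [antagonist]/(IC50 ratio − 1), using ethylketazocine (kappa) and morphine (mu) in GPI and DADLE (delta) in MVD.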

For assay [11], the target named is Delta-type opioid receptor (Mus musculus) (UniProt P32300). The assay is described as follows: Antagonistic activity for Opioid receptor delta 1 in mouse vas deferens at 200 nM. Format: functional, tissue-based.
Assay [12] can be described thus: Ratio of antagonistic activity for delta and kappa receptors. Format: functional. In short, it runs like this: as §1
For assay [13], the target named is Mu-type opioid receptor (Cavia porcellus) (UniProt P97266). The assay is described as follows: Antagonistic activity for Opioid receptor mu 1 in guinea pig ileal longitudinal muscle at 100 nM. Type of assay: functional.
Sequence of Mu-type opioid receptor (Cavia porcellus) (P97266 whole entry): as the sequence (P97266 whole entry, looked up) above
The target of assay [14] is Kappa-type opioid receptor (Cavia porcellus) (UniProt P41144). The experiment in a line: Antagonistic activity for Opioid receptor kappa 1 of guinea pig ileal longitudinal muscle at 100 nM. Type of assay: functional.
The target of assay [15] is Delta-type opioid receptor (Mus musculus) (UniProt P32300). The experiment in a line: Antagonistic activity for Opioid receptor delta 1 in mouse vas deferens preparation at 100 nM. Type of assay: functional.
For assay [16], the target named is Kappa-type opioid receptor (Cavia porcellus) (UniProt P41144). The experiment in a line: Antagonistic activity for Opioid receptor kappa 1 in guinea pig ileal longitudinal muscle at 20 nM. Format: functional.
Assay [17] has as its target Delta-type opioid receptor (Mus musculus) (UniProt P32300). To be noted: Vas deferens, 20 nM.
Assay [18] addresses Mu-type opioid receptor (Cavia porcellus) (UniProt P97266). To be noted: 100 nM.
Assay [19] shares this target. Conditions: 20 nM.
Assay [20] has as its target Delta-type opioid receptor (Mus musculus) (UniProt P32300). Conditions: Vas deferens, 200 nM.

Sequence of Delta-type opioid receptor (P32300 whole entry): as the sequence (P32300 whole entry) above

The IC50 is the concentration that gives 50% inhibition. A low value points to inhibition by little substance. With `COc1ccc2c3c1O[C@H]1c4[nH]c5c(c4C[C@H]4[C@@H](C2)N(C)CC[C@]314)C[C@H]1[C@H]2Cc3ccc(OC)c4c3[C@@]1(CCN2C)[C@H]5O4`, the half-maximal inhibitory concentration (IC50) in [1] was 1000 nM; in [3], 330 nM. Also, the figures for the Ratio in [2], in [4] and in assay [5] were 0.51, 0.93 and 0.43, respectively.

On to `CC(=O)Oc1ccc2c3c1O[C@H]1c4[nH]c5c(c4C[C@@]4(OC(C)=O)[C@@H](C2)N(CC2CC2)CC[C@]314)C[C@@]1(OC(C)=O)[C@H]2Cc3ccc(OC(C)=O)c4c3[C@@]1(CCN2CC1CC1)[C@H]5O4`, for which the Ratio in [2] is 1.2; in assay [6], 1.4; in [5] it was 1.6.

For the compound `CN1CC[C@]23c4c5ccc(O)c4O[C@H]2c2[nH]c4c(c2C[C@@]3(O)[C@H]1C5)C[C@@]1(O)[C@H]2Cc3ccc(O)c5c3[C@@]1(CCN2C)[C@H]4O5`, the IC50 in assay [1] was found to be 170 nM; in assay [7], 2630 nM; in [3], 250 nM. The Ratio was 0.88 in assay [2], 1.1 in assay [4] and 1.6 in assay [5].

Turning to `COc1ccc2c3c1O[C@H]1c4[nH]c5c(c4C[C@@]4(O)[C@@H](C2)N(CC2CC2)CC[C@]314)C[C@@]1(O)[C@H]2Cc3ccc(O)c4c3[C@@]1(CCN2CC1CC1)[C@H]5O4`, the Ratio was 6.3 in assay [2], 5.4 in assay [4] and 153 in assay [5]. Besides, the Ke is 38 nM in [8], 1.3 nM in [9] and 45 nM in assay [11]. The Selectivity ratio in [10] was 29; in assay [12] it was 35.

Take `CC(=O)O[C@@]12Cc3c([nH]c4c3C[C@@]3(OC(C)=O)[C@H]5Cc6ccc(O)c7c6[C@@]3(CCN5CC3CC3)[C@H]4O7)[C@@H]3Oc4c(O)ccc5c4[C@@]31CCN(CC1CC1)[C@@H]2C5`: the Ke in assay [13] worked out at 42 nM; in [14], 0.38 nM; in [15], 12 nM. Also, the Ratio came to 3.4 in assay [2], 9.2 in assay [4] and 261 in assay [5]. Besides, the figures for the Selectivity ratio in assay [10] and in [12] were 111 and 32, respectively.

Regarding `CN1CC[C@]23c4c5ccc(O)c4O[C@H]2c2[nH]c4c(c2C[C@H]3[C@H]1C5)C[C@H]1[C@H]2Cc3ccc(O)c5c3[C@@]1(CCN2C)[C@H]4O5`, the IC50 worked out at 52 nM in assay [1] and 53 nM in [3]. Further, the figures for the Ratio in [2], in assay [4] and in [5] were 0.68, 0.85 and 0.79, respectively.

Regarding `COc1ccc2c3c1O[C@H]1c4[nH]c5c(c4C[C@@]4(O)[C@@H](C2)N(CC2CC2)CC[C@]314)C[C@@]1(O)[C@H]2Cc3ccc(OC)c4c3[C@@]1(CCN2CC1CC1)[C@H]5O4`, the Ratio in assay [2] worked out at 0.8; in [4] it was 0.6; in assay [5], 3.8. The same compound yielded a Ke in assay [16] of 7.1 nM.

`Cn1c2c(c3c1[C@@H]1Oc4c(O)ccc5c4[C@@]14CCN(CC1CC1)[C@H](C5)[C@]4(O)C3)C[C@@]1(O)[C@H]3Cc4ccc(O)c5c4[C@@]1(CCN3CC1CC1)[C@H]2O5`: the Ratio in assay [2] is 2.8; in assay [4], 4.5; in [5] it was 148. In addition, the Ke in [17] came out at 5.7 nM; in [14], 0.14 nM; in assay [18] it was 11 nM. For the same compound, the Selectivity ratio was 79 in assay [10] and 41 in assay [12].

As to `Oc1ccc2c3c1O[C@H]1c4[nH]ccc4C[C@@]4(O)[C@@H](C2)N(CC2CC2)CC[C@]314`, the Ke in assay [13] stood at 0.65 nM; in assay [14], 2.1 nM; in assay [15], 3.2 nM. The Ratio in [2] worked out at 155; in [4], 32.3; in [5] it was 49.5. For the same compound, the Selectivity ratio in assay [10] worked out at 0.3; in assay [12], 1.5.

Take `Oc1ccc2c3c1O[C@H]1c4[nH]c5c(c4C[C@@]4(O)[C@@H](C2)N(CC2CC2)CC[C@]314)C[C@@]1(O)[C@H]2Cc3ccc(O)c4c3[C@@]1(CCN2CC1CC1)[C@H]5O4`: the Ratio in assay [2] turned out to be 2.6; in assay [4], 2; in [5] it was 49.1. Further, the Ke worked out at 0.41 nM in assay [14], 13 nM in [19] and 20 nM in [20]. The Selectivity ratio in assay [10] is 32; in [12], 49.

These data come from ChEMBL document CHEMBL1124089, “Binaltorphimine-related bivalent ligands and their kappa opioid receptor antagonist selectivity” (J Med Chem, 1988).
